Here are results for 20 compounds from PubChem BioAssay.

The source made the active and inactive calls.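 Rule for the calls, unless noted: active = viability at or below 10% of carrier control in both of two separate runs; inconclusive = viability at or below 10% in only one of the two runs; inactive = the rest.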

Experiment [1] can be described thus: reduced viability of SK-BR-3 breast cancer cells – cell-based, 24 h, human, pilot screen (AID 572).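 Note: compound exposure lasted between 18 and 24 h rather than exactly 24 h; 100% = carrier-treated control wells.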 Particulars: SK-BR-3 viability, CellTiter-Glo luminescence, at 10 µM, stronger effect = lower value.
Experiment [2] in a line: HUVEC growth inhibition – cell-based, human, primary screen (AID 575;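 active = viability at or below 30% in both replicate assays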;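 note: 100% = median of untreated cell wells with 0.1% DMSO on each plate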). To be noted: HUVEC proliferation, CellTiter-Glo luminescence, 72 h; at 10 µM; stronger effect = lower value. The gist of the method:
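system = HUVEC primary cells | amount = 1250 cells/well | buffer or medium = supplemented EBM, 2% fetal bovine serum | dosing = single-point 10 µM, DMSO 0.1% final | times = 72 h compound incubation | detection = CTG luminescence | read-out = % viability relative to median vehicle-well signal on each plate | control set = vehicle and MePR control wells | format = collagen-coated 384-well format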

A short description of experiment [3]: MRP1 drug-resistance reversers in H69AR cells – cell-based, doxorubicin co-treatment, pilot screen (AID 601;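 active = viability loss from added drug above about 55%, and viability with drug at most 40%, in both replicates, limit read from the data, passing the limit was not always enough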). Particulars: CellTiter-Glo, 72 h, at 10 µM; for differential viability (reversal): stronger effect = higher value.
Experiment [4] can be described thus: yeast transport mutant growth inhibition pilot in 384-well plates, post-Golgi transport modulator project (AID 636; in the data active = inhibition above about 31%). To be noted: absorbance 615 nm, about 18 h, stronger effect = higher value.
A short description of experiment [5]: growth suppression of yeast trafficking mutant, preliminary HTS, modulators of trafficking downstream of Golgi apparatus project, 1536-format plate, OD 615 nm (AID 637; in the data active = inhibition above about 30%). To be noted: yeast transport mutant growth, absorbance 615 nm, 18 h; stronger effect = higher value.
The mark [6] stands for this setting: H69AR cells + 2 uM doxorubicin, measured here: viability with 2 uM doxorubicin, stronger effect = lower value.
[7] abbreviates: H69AR cells, compound alone cytotoxicity.

`C/C=C(/C(=C/C)c1ccc(O)cc1)c1ccc(O)cc1`: the viability in experiment [1] is 123% (inactive); in experiment [2], 54.9% (inactive); in experiment [3] (setting [6]) it was 85.2%; in experiment [3] (setting [7]), 27.6%. Besides, the differential viability (reversal) in experiment [3] (H69AR cells + 2 uM doxorubicin) is -57.5% (inactive). In addition, the inhibition was 0.65% (inactive) in experiment [4] and 25% (inactive) in experiment [5].

`COc1ccc2cc(C(c3nnnn3C(C)(C)C)N3CCc4ccccc4C3)c(=O)[nH]c2c1` (stereo unspecified): the viability in experiment [1] was 81% (inactive); in experiment [2], 48.3% (inactive); in experiment [3] (setting [6]), 23.1%; in experiment [3] (setting [7]), 49.1%. Besides, in experiment [3] (H69AR cells + 2 uM doxorubicin), the differential viability (reversal) was 26% (inactive). The inhibition in experiment [4] was -5.33% (inactive); in experiment [5] it was -2.36% (inactive).

`CCOC(=O)N1CCN(CC(=O)Nc2cc(C)nn2-c2nc3ccccc3s2)CC1`: the viability in experiment [1] is 74% (inactive); in experiment [2], 57% (inactive); in experiment [3] (setting [6]), 39.2%; in experiment [3] (setting [7]), 37.7%. In addition, the differential viability (reversal) in experiment [3] (H69AR cells + 2 uM doxorubicin) was -1.56% (inactive). Besides, the inhibition was -0.39% (inactive) in experiment [4] and 2.46% (inactive) in experiment [5].

With `CCOC(=O)c1[nH]c2ccc(Br)cc2c1NC(=O)CCN1CCC(C(=O)OCC)CC1`, the viability is 115% (inactive) in experiment [1], 77.3% (inactive) in experiment [2], 33.2% in experiment [3] (setting [6]) and 45.2% in experiment [3] (setting [7]). For the same compound, the differential viability (reversal) in experiment [3] (H69AR cells + 2 uM doxorubicin) was 12% (inactive). For the same compound, the inhibition in experiment [4] is -2.53% (inactive); in experiment [5] it was 1.27% (inactive).

For `CCCCC(=O)O[C@H]1CC[C@H]2[C@@H]3CCc4cc(O)ccc4[C@H]3CC[C@]12C`, the viability in experiment [1] was 82% (inactive); in experiment [2] it was 1.94% (active); in experiment [3] (setting [6]), 6.17%; in experiment [3] (setting [7]), 19.7%. In addition, the differential viability (reversal) in experiment [3] (H69AR cells + 2 uM doxorubicin) is 13.5% (inactive). Besides, the values for the inhibition in experiment [4] and in experiment [5] were 4.81% (inactive) and 8.33% (inactive), respectively.

As for `N#Cc1cc2ccc(N3CCOCC3)cc2cc1C#N`, the viability was 85% (inactive) in experiment [1], 4.27% (active) in experiment [2], 76.9% in experiment [3] (setting [6]) and 43.4% in experiment [3] (setting [7]). Moreover, in experiment [3] (H69AR cells + 2 uM doxorubicin), the differential viability (reversal) was -33.5% (inactive). The inhibition is -0.91% (inactive) in experiment [4] and -3% (inactive) in experiment [5].

Take `O=C(Cn1c(=O)oc2ccccc21)Nc1ccc(S(=O)(=O)N2CCCCC2)cc1`: the viability is 106% (inactive) in experiment [1], 89.2% (inactive) in experiment [2], 59.9% in experiment [3] (setting [6]) and 65.1% in experiment [3] (setting [7]). Moreover, the differential viability (reversal) in experiment [3] (H69AR cells + 2 uM doxorubicin) is 5.17% (inactive). The values for the inhibition in experiment [4] and in experiment [5] were 1.92% (inactive) and -2.58% (inactive), respectively.

On to `C=C1[C@@H](C)C2[C@H](Cc3ccccc3)NC(=O)[C@]23OC(=O)CC[C@H](O)CCC[C@H](C)C/C=C/[C@H]3[C@@H]1O` (stereo partly specified), for which the viability in experiment [1] is 95% (inactive); in experiment [2] it was 13.1% (active); in experiment [3] (setting [6]), 48.2%; in experiment [3] (setting [7]), 31.9%. Besides, the differential viability (reversal) in experiment [3] (H69AR cells + 2 uM doxorubicin) is -16.3% (inactive). The inhibition in experiment [4] is -0.26% (inactive); in experiment [5], 0.67% (inactive).

Turning to `COc1ccc(CCN(C)CCCC(C#N)(c2ccc(OC)c(OC)c2)C(C)C)cc1OC` (stereo unspecified), the viability in experiment [1] was 73% (inactive); in experiment [2], 66.8% (inactive). For the same compound, the inhibition was -2.34% (inactive) in experiment [4] and -0.5% (inactive) in experiment [5].

As to `COc1ccccc1Nc1nc(N)nc(-c2cc3ccccc3o2)n1`, the viability in experiment [1] was 91% (inactive); in experiment [2], 78.4% (inactive); in experiment [3] (setting [6]), 75.7%; in experiment [3] (setting [7]), 49.3%. For the same compound, the differential viability (reversal) in experiment [3] (H69AR cells + 2 uM doxorubicin) was -26.4% (inactive). The inhibition in experiment [4] was -2.97% (inactive); in experiment [5], -4.55% (inactive).

For `C=CCOc1ccc(CN(C)CC(=O)N(CC(C)C)c2c(N)n(CC(C)C)c(=O)[nH]c2=O)cc1`, the viability in experiment [1] was 99% (inactive); in experiment [2], 99.6% (inactive). Besides, the inhibition was -6.16% (inactive) in experiment [4] and 2% (inactive) in experiment [5].

As to `CCOC(=O)N1CCC(=C2c3ccc(Cl)cc3CCc3cccnc32)CC1`, the viability in experiment [1] is 116% (inactive); in experiment [2] it was 52.7% (inactive). For the same compound, the inhibition in experiment [4] is 1.95% (inactive); in experiment [5] it was 12.2% (inactive).

As for `COc1ccccc1NC(=O)C1=C(C)NC(SCC(=O)c2ccc(C)cc2)=C(C#N)C1c1ccco1` (stereo unspecified), the viability in experiment [1] is 81% (inactive); in experiment [2] it was 72.5% (inactive); in experiment [3] (setting [6]), 16.8%; in experiment [3] (setting [7]) it was 17.6%. Moreover, in experiment [3] (H69AR cells + 2 uM doxorubicin), the differential viability (reversal) was 0.78% (inactive). In addition, the inhibition in experiment [4] is 1.1% (inactive); in experiment [5], -3.64% (inactive).

For `COC(=O)c1ccc(CSc2ncnc3c2nnn3-c2ccc(OC)cc2)o1`, the viability in experiment [1] was 87.5% (inactive); in experiment [2] it was 88% (inactive); in experiment [3] (setting [6]), 71.6%; in experiment [3] (setting [7]), 60.9%. Further, the differential viability (reversal) in experiment [3] (H69AR cells + 2 uM doxorubicin) was -10.7% (inactive). Besides, the inhibition is -1.97% (inactive) in experiment [4] and 6.07% (inactive) in experiment [5].

In the case of `CN(C)CCCN1c2ccccc2Sc2ccc(Cl)cc21`, the viability was 71% (inactive) in experiment [1], 2.62% (active) in experiment [2], 28.3% in experiment [3] (setting [6]) and 1.67% in experiment [3] (setting [7]). For the same compound, in experiment [3] (H69AR cells + 2 uM doxorubicin), the differential viability (reversal) is -26.7% (inactive). Also, the values for the inhibition in experiment [4] and in experiment [5] were -0.91% (inactive) and 7.17% (inactive), respectively.

Regarding `Cc1ccc(Cn2c(=N)c(C(=O)NCc3ccco3)cc3c(=O)n4ccccc4nc32)cc1`, the viability in experiment [1] was 78% (inactive); in experiment [2] it was 96.1% (inactive); in experiment [3] (setting [6]) it was 47.4%; in experiment [3] (setting [7]), 47.1%. Moreover, the differential viability (reversal) in experiment [3] (H69AR cells + 2 uM doxorubicin) was -0.275% (inactive). In addition, the inhibition in experiment [4] is -5.81% (inactive); in experiment [5] it was -4.36% (inactive).

For `CCOC(=O)N1CCC(NC(=O)c2ccc3c(c2)sc2nc(-c4cccc(OC)c4)cn23)CC1`, the viability in experiment [1] is 80% (inactive); in experiment [2], 52% (inactive); in experiment [3] (setting [6]) it was 41.5%; in experiment [3] (setting [7]), 49.9%. Further, the differential viability (reversal) in experiment [3] (H69AR cells + 2 uM doxorubicin) is 8.43% (inactive). Besides, the inhibition is -1.95% (inactive) in experiment [4] and -0.98% (inactive) in experiment [5].

Turning to `CC(=O)O[C@H]1C(=O)[C@]2(C)[C@H]([C@H](OC(=O)c3ccccc3)[C@]3(O)C[C@H](OC(=O)[C@H](O)[C@@H](NC(=O)c4ccccc4)c4ccccc4)C(C)=C1C3(C)C)[C@]1(OC(C)=O)CO[C@@H]1C[C@@H]2O`, the viability in experiment [1] is 67% (inactive); in experiment [2], 38.8% (inactive); in experiment [3] (setting [6]), 81.8%; in experiment [3] (setting [7]) it was 12.6%. The differential viability (reversal) in experiment [3] (H69AR cells + 2 uM doxorubicin) was -69.2% (inactive). In addition, the results for the inhibition in experiment [4] and in experiment [5] were 0.52% (inactive) and -0.67% (inactive), respectively.

On to `CCCSc1ccc2nc(NC(=O)OC)[nH]c2c1`, for which the viability was 95% (inactive) in experiment [1], 43.2% (inactive) in experiment [2], 48.9% in experiment [3] (setting [6]) and 20.3% in experiment [3] (setting [7]). Moreover, the differential viability (reversal) in experiment [3] (H69AR cells + 2 uM doxorubicin) was -28.6% (inactive). Further, the inhibition in experiment [4] is -1.56% (inactive); in experiment [5], 0.17% (inactive).

As to `N#Cc1c(N2CCCC2)nc(N)c2c(N)nc(N3CCCC3)cc12`, the viability in experiment [1] was 82% (inactive); in experiment [2], 68.2% (inactive); in experiment [3] (setting [6]), 75.2%; in experiment [3] (setting [7]) it was 46.3%. Also, in experiment [3] (H69AR cells + 2 uM doxorubicin), the differential viability (reversal) is -29% (inactive). The inhibition is -0.13% (inactive) in experiment [4] and -2.3% (inactive) in experiment [5].
